{
  "source": "ChEMBL document CHEMBL2176927",
  "about": "(J Med Chem, 2012)",
  "key": {"[1]": {"target": "Serine/threonine-protein kinase mTOR (Homo sapiens, UniProt P42345)", "test": "Inhibition of human recombinant mTOR by FRET assay"}, "[2]": {"target": "Phosphatidylinositol 4,5-bisphosphate 3-kinase catalytic subunit gamma isoform (Homo sapiens) (UniProt P48736)", "sequence (P48736 whole entry, looked up, canonical isoform)": "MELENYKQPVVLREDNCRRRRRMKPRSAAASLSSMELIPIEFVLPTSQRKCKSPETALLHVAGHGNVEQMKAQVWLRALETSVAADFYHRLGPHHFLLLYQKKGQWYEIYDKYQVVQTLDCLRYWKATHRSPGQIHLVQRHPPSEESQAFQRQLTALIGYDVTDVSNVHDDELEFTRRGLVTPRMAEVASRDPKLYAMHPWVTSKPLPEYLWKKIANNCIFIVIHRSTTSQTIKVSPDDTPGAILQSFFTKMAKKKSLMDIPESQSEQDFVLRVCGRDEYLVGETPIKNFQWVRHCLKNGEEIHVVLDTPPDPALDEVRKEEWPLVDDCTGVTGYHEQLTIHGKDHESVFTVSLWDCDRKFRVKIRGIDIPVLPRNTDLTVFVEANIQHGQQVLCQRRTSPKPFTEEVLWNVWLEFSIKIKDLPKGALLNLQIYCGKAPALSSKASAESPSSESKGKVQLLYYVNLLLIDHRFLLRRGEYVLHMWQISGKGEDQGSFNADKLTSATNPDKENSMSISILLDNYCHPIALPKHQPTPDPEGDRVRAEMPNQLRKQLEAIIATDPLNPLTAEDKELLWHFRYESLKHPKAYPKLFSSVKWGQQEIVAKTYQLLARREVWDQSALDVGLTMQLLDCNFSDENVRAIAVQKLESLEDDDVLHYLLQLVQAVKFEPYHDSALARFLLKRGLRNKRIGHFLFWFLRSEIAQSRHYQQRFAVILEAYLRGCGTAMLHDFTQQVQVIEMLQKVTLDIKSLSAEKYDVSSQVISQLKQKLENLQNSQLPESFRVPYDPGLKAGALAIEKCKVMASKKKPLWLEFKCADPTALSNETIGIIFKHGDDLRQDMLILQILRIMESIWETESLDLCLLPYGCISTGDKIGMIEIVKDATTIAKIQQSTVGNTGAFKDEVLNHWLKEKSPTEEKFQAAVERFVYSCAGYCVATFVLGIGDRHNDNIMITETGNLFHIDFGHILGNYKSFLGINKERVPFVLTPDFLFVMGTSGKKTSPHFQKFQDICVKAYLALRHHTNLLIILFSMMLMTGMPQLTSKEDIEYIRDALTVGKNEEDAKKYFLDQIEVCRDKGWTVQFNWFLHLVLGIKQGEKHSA", "test": "Inhibition of PI3Kgamma at 1 uM", "how_it_was_run": "(§1)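 Kinase selectivity panel of 250 kinases. Test compound at 1 µM; percent inhibition recorded for each kinase.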"}, "[3]": {"test": "AUC in mouse at 5 mg/kg, po", "format": "ADME, organism-based", "parameters": "dose 5 mg/kg, route oral", "conditions": "plasma"}, "[4]": {"test": "Plasma protein binding in mouse", "format": "ADME, cell-free", "conditions": "read-out: PPB (converted)"}, "[5]": {"target": "Phosphatidylinositol 4,5-bisphosphate 3-kinase catalytic subunit alpha isoform (Homo sapiens) (UniProt P42336)", "sequence (P42336 whole entry, canonical isoform)": "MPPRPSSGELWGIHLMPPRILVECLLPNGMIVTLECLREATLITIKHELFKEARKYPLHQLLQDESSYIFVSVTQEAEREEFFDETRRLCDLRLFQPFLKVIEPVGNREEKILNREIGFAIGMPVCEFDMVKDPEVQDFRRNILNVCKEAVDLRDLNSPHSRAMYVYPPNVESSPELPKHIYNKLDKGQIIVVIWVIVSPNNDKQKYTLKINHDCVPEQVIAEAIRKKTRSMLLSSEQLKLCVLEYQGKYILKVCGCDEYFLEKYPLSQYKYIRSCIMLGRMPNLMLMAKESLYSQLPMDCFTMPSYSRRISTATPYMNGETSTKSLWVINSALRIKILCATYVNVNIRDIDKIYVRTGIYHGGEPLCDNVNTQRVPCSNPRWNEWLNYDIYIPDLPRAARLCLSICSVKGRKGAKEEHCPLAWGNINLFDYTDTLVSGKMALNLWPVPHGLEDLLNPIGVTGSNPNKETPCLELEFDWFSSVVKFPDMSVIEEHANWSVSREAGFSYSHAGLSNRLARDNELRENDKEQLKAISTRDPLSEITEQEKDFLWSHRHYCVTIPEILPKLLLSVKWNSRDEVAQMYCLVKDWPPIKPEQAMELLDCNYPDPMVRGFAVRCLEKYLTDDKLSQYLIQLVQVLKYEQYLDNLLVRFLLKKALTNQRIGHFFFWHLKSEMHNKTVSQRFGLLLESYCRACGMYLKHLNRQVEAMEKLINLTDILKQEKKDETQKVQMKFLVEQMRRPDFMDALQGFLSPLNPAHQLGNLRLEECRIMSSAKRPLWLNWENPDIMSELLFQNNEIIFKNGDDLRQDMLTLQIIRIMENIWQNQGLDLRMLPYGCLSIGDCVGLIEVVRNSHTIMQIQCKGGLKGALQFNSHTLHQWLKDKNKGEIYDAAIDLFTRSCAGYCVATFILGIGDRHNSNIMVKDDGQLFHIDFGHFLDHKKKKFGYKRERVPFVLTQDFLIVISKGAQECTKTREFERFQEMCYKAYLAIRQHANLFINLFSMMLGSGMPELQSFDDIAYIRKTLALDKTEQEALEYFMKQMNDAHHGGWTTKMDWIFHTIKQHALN", "test": "Inhibition of PI3Kalpha at 1 uM", "how_it_was_run": "as §1"}, "Cytochrome P450 2C9": {"target": "Cytochrome P450 2C9 (Homo sapiens, UniProt P11712)", "sequence (P11712 whole entry)": "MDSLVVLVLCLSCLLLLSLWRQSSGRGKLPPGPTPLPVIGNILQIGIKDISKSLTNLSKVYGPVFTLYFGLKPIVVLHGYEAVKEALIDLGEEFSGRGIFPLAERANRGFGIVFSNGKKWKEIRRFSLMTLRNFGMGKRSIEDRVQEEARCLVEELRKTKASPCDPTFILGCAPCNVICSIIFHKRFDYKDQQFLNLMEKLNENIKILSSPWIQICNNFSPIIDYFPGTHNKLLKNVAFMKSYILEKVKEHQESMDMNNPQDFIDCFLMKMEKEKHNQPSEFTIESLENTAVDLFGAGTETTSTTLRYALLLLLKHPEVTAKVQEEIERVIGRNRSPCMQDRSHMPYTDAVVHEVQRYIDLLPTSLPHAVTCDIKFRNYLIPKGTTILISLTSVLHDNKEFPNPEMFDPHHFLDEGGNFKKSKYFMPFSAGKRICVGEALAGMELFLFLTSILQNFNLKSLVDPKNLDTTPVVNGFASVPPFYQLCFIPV", "test": "Inhibition of CYP2C9-mediated warfarin metabolism", "format": "ADME", "conditions": "recombinant enzyme"}, "Mus musculus [6]": {"test_system": "Mus musculus", "test": "Toxicity in human PC3 cells xenografted mouse assessed as reduction of body weight at 100 mg/kg, po qd for 14 days", "format": "organism-based, PC-3", "parameters": "dose 100 mg/kg, route oral; scale not given: the % may be the effect or the level left", "conditions": "in vivo, 336 h", "how_it_was_run": "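Female NCR.nude mice implanted s.c. in right hind flank with NCI-PC3 cells (5 × 10^6 in Hank's balanced salt solution). Dosing started QD at average tumor volume 200 mm3, 5 mice per group. Body weight recorded twice weekly; 10% body weight loss was the limit for tolerated doses, and mice were euthanized at 20% loss or tumor volume 2000 mm3.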"}, "[7]": {"test": "Clearance in rat liver microsomes", "format": "ADME, Microsome", "how_it_was_run": "(§2)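 Hepatic clearance (Clhep) predicted from incubation with human, rat or mouse liver microsomes.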"}, "PC-3 [8]": {"test_system": "PC-3", "test": "Cytotoxicity against human pTEN deficient PC3 after 3 days", "format": "functional, cell-based", "conditions": "PC-3, 72 h"}, "[9]": {"test": "Volume of distribution at steady state in mouse at 1 mg/kg, iv", "format": "ADME, organism-based", "parameters": "dose 1 mg/kg, route intravenous", "conditions": "in vivo, read-out: Vdss"}, "Cytochrome P450 3A4": {"target": "Cytochrome P450 3A4 (Homo sapiens, UniProt P08684)", "sequence (P08684 whole entry)": "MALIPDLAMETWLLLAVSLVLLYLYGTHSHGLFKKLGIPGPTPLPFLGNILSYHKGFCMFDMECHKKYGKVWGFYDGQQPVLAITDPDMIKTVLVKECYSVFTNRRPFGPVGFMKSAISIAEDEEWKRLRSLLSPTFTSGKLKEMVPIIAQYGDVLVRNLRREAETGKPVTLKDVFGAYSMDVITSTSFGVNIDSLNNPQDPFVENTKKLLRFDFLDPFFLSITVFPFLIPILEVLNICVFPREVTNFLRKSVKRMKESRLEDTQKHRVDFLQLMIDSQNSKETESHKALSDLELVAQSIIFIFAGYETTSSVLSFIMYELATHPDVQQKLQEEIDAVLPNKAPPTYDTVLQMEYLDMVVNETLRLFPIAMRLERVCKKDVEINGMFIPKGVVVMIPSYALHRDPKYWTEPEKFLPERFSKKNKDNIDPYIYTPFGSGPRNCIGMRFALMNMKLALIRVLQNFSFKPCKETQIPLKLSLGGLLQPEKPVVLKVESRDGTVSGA", "test": "Inhibition of CYP3A4-mediated midazolam and testosterone metabolism", "format": "ADME", "conditions": "recombinant enzyme"}, "Cytochrome P450 1A2": {"target": "T1, Cytochrome P450 1A2 (Homo sapiens, UniProt P05177)", "T1 sequence (P05177 whole entry)": "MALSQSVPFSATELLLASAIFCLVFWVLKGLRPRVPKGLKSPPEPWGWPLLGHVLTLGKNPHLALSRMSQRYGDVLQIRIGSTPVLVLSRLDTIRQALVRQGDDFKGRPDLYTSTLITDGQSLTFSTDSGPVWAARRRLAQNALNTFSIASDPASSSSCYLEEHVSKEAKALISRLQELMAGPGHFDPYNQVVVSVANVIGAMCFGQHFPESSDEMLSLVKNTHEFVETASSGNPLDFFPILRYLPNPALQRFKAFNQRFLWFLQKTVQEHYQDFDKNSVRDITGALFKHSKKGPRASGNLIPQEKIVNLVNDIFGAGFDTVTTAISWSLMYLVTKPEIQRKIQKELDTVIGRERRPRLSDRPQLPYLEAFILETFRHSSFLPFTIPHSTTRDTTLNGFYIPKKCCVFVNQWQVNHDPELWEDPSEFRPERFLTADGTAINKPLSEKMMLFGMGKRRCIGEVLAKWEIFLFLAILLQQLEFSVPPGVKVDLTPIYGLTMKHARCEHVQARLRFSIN", "test": "Inhibition of CYP1A2-mediated phenacetin metabolism", "format": "ADME", "conditions": "recombinant enzyme"}, "[10]": {"target": "T2, Phosphatidylinositol 4,5-bisphosphate 3-kinase catalytic subunit delta isoform (Homo sapiens) (UniProt O00329)", "T2 sequence (whole entry)": "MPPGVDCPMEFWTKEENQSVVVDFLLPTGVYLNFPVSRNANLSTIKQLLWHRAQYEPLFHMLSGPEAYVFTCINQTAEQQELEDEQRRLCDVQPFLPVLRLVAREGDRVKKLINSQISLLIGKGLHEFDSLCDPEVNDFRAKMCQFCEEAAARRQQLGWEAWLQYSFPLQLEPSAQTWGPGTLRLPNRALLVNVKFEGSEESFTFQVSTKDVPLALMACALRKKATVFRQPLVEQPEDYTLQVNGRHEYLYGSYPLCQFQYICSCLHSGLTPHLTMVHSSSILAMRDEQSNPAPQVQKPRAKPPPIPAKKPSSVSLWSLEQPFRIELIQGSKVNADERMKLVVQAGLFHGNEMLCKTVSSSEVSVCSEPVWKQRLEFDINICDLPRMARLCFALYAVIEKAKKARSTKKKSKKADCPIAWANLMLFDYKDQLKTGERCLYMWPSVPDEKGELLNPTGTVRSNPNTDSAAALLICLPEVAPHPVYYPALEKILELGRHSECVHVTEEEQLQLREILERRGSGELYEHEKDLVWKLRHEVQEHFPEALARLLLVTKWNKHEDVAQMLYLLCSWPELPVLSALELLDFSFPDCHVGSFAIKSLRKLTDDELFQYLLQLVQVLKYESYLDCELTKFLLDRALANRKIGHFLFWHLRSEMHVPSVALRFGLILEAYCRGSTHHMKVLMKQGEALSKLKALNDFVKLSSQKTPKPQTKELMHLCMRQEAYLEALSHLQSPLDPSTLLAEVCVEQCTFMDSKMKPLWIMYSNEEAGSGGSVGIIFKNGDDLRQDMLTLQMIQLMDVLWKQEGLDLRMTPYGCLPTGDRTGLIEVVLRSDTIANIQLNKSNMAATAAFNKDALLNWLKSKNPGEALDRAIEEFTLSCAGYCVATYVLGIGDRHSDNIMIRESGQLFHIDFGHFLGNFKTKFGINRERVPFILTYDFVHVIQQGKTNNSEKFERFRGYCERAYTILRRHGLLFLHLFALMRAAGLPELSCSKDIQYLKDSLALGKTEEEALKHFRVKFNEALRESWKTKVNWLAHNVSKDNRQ", "test": "Inhibition of PI3Kdelta at 1 uM", "how_it_was_run": "as §1"}, "[11]": {"test": "Half life in mouse at 1 mg/kg, iv", "format": "ADME, organism-based", "parameters": "dose 1 mg/kg, route intravenous", "conditions": "in vivo"}, "Cytochrome P450 2C19": {"target": "Cytochrome P450 2C19 (Homo sapiens, UniProt P33261)", "sequence (P33261 whole entry)": "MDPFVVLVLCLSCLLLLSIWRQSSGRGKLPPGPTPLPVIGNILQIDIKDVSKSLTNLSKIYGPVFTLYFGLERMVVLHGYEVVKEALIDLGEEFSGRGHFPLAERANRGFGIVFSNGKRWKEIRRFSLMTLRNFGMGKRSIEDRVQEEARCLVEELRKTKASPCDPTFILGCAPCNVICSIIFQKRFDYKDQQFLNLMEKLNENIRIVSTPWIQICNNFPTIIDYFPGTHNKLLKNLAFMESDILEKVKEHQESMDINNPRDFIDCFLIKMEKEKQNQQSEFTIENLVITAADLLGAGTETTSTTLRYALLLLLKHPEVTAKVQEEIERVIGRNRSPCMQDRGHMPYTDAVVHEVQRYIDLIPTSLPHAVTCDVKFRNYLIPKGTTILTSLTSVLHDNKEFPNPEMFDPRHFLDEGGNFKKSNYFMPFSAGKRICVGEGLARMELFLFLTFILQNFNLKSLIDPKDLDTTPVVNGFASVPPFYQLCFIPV", "test": "Inhibition of CYP2C19-mediated mephenytoin metabolism", "format": "ADME", "conditions": "recombinant enzyme"}, "[12]": {"test": "Inhibition of mTORC2 in human pTEN deficient NCI-PC3 cells assessed as reduction of Akt phosphorylation at Ser473", "format": "cell-based"}, "[13]": {"test": "Clearance in mouse at 1 mg/kg, iv", "format": "ADME, organism-based", "parameters": "dose 1 mg/kg, route intravenous", "conditions": "in vivo"}, "PC-3 [14]": {"test_system": "PC-3", "test": "Antitumor activity against human PC3 cells xenografted mouse assessed as tumor growth inhibition at 6.25 to 100 mg/kg, po qd for 14 days", "format": "functional, organism-based", "how_it_was_run": "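Female NCR.nude mice with subcutaneous NCI-PC3 flank tumours, dosed orally once daily (or twice daily at the same daily total) for 14 days from a mean tumour volume of 200 mm3; 5 mice/group. Caliper volume is (L x W x W)/2, measured twice weekly.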"}, "Mus musculus [15]": {"test_system": "Mus musculus", "test": "Inhibition of mTORC2 in human PC3 cells xenografted mouse assessed as reduction of phosphorylated Akt level at 12.5 to 100 mg/kg, po after 6 hrs", "format": "functional, organism-based", "conditions": "PC-3", "how_it_was_run": "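NCI-PC3 s.c. xenografts in female NCR.nude mice grown to about 500 mm3, then randomized (n = 4). Oral suspension in 0.5% methylcellulose/0.2% Tween 80. Tumors were lysed, normalized by BCA assay, and loaded at 20 µg/well. pAkt Ser473 and total Akt were measured in duplex on Meso Scale electrochemiluminescence in duplicate per mouse, relative to time-matched vehicle mean.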"}, "[16]": {"test": "Oral bioavailability in mouse at 5 mg/kg", "format": "ADME, organism-based", "conditions": "in vivo"}, "[17]": {"test": "Plasma protein binding in human", "format": "ADME, cell-free", "conditions": "read-out: PPB (converted)"}, "Cytochrome P450 2D6": {"target": "Cytochrome P450 2D6 (Homo sapiens, UniProt P10635)", "sequence (P10635 whole entry)": "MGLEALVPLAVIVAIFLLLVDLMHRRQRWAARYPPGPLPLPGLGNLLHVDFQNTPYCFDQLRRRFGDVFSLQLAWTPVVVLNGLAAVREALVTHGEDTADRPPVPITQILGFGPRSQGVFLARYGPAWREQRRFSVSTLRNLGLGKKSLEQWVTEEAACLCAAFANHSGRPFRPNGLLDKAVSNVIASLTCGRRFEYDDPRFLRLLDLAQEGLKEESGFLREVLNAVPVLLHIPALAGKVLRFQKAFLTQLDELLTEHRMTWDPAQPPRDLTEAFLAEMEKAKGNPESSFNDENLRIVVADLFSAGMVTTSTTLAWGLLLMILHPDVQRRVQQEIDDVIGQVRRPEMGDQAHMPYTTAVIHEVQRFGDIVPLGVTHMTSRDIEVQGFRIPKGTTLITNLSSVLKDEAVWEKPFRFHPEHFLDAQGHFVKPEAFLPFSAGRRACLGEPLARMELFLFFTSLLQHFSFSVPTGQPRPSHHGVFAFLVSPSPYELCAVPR", "test": "Inhibition of CYP2D6-mediated dextromethorphan metabolism", "format": "ADME", "conditions": "recombinant enzyme"}, "[18]": {"test": "Clearance in human liver microsomes", "format": "ADME, Microsome", "how_it_was_run": "as §2"}, "[19]": {"test": "Clearance in mouse liver microsomes", "format": "ADME, Microsome", "how_it_was_run": "as §2"}, "Mus musculus [20]": {"test_system": "Mus musculus", "test": "Inhibition of mTORC1 in human PC3 cells xenografted mouse assessed as reduction of phosphorylated p70S6K level at 12.5 to 100 mg/kg, po after 6 hrs", "format": "functional, organism-based", "conditions": "PC-3"}, "[21]": {"test": "Plasma protein binding in rat", "format": "ADME, cell-free", "conditions": "read-out: PPB (converted)"}},
  "note": "Calls of active or inactive are those of the source. The rule behind the calls is not given here.",
  "data": [
    {"smiles": "CCNC(=O)Nc1ccc(-c2nc3c(c(N4CCOCC4)n2)CCN(c2ncccn2)C3)cc1", "values": [
      {"measurement": "Ki", "setting": "[1]", "result": 5.5, "unit": "nM"},
      {"measurement": "inhibition", "setting": "[2]", "result": 50, "unit": "%"},
      {"measurement": "AUC", "setting": "[3]", "result": 5.7, "unit": "µM·h"},
      {"measurement": "fraction unbound", "setting": "[4]", "result": 0.01},
      {"measurement": "inhibition", "setting": "[5]", "result": 50, "unit": "%"},
      {"measurement": "inhibition (INH)", "setting": "Cytochrome P450 2C9", "result": "Not Active"},
      {"measurement": "Activity", "setting": "Mus musculus [6]", "result": "> 10", "unit": "%"},
      {"measurement": "CLhep predicted", "setting": "[7]", "result": 31, "unit": "mL/min/kg"},
      {"measurement": "IC50", "setting": "PC-3 [8]", "result": 290, "unit": "nM"},
      {"measurement": "Vd", "setting": "[9]", "result": 1.1, "unit": "L/kg"},
      {"measurement": "inhibition (INH)", "setting": "Cytochrome P450 3A4", "result": "Not Active"},
      {"measurement": "inhibition (INH)", "setting": "Cytochrome P450 1A2", "result": "Not Active"},
      {"measurement": "inhibition", "setting": "[10]", "result": 50, "unit": "%"},
      {"measurement": "half-life", "setting": "[11]", "result": 42, "unit": "min"},
      {"measurement": "inhibition (INH)", "setting": "Cytochrome P450 2C19", "result": "Not Active"},
      {"measurement": "IC50", "setting": "[12]", "result": 25, "unit": "nM"},
      {"measurement": "clearance", "setting": "[13]", "result": 22, "unit": "mL/min/kg"},
      {"measurement": "TGI", "setting": "PC-3 [14]", "result": "Active"},
      {"measurement": "inhibition", "setting": "Mus musculus [15]", "result": "Active"},
      {"measurement": "bioavailability", "setting": "[16]", "result": 70, "unit": "%"},
      {"measurement": "fraction unbound", "setting": "[17]", "result": 0.02},
      {"measurement": "inhibition (INH)", "setting": "Cytochrome P450 2D6", "result": "Not Active"},
      {"measurement": "CLhep predicted", "setting": "[18]", "result": 13, "unit": "mL/min/kg"},
      {"measurement": "CLhep predicted", "setting": "[19]", "result": 40, "unit": "mL/min/kg"},
      {"measurement": "inhibition", "setting": "Mus musculus [20]", "result": "Active"},
      {"measurement": "fraction unbound", "setting": "[21]", "result": 0.01}
    ]}
  ]
}
